According to EPA's CvTdb concentration-time database:
Each block holds one compound with its values, some of them ahead of it.

What was measured:
Rat [1] = test: concentration in plasma after dosing; details: 3 h; dosed: Wyeth-14643; 2.0 mg/kg; oral; Male; Sprague-Dawley
Rat [2] = test: concentration in plasma after dosing; details: dosed: Wyeth-14643, 2.0 mg/kg, oral, Male, Sprague-Dawley
Rat [3] = test: concentration in plasma after dosing; details: 0.5 h; dosed: Wyeth-14643; 1.0 mg/kg; oral; Male; Sprague-Dawley
Rat [4] = test: concentration in plasma after dosing; details: dosed: Wyeth-14643, 2.0 mg/kg, oral, Male, Sprague-Dawley; remark: listed apart in the source
Rat [5] = test: concentration in heart after dosing; details: 1 h; dosed: Bis 2-Chloroethoxy Methane; 20 mg/kg; iv; Male; F344
Rat [6] = test: concentration in plasma after dosing; details: 2 h; dosed: Bis 2-Chloroethoxy Methane; 40 mg/kg; iv; Male; Harlan Sprague Dawley
Rat [7] = test: concentration in brain after dosing; details: 3 h; dosed: Fluorotelomer alcohol 8+2; 80 mg/kg; oral; Female; Harlan Sprague Dawley
Rat [8] = test: concentration in liver after dosing; details: 0.5 h; dosed: Fluorotelomer alcohol 8+2; 80 mg/kg; oral; Female; Harlan Sprague Dawley
Rat [9] = test: concentration in liver after dosing; details: 3 h; dosed: Fluorotelomer alcohol 8+2; 24 mg/kg; oral; Male; Harlan Sprague Dawley
Rat [10] = test: concentration in plasma after dosing; details: 5 min; dosed: Fluorotelomer alcohol 8+2; 12 mg/kg; iv; Male; F344
Rat [11] = test: concentration in kidney after dosing; details: 6 h; dosed: Fluorotelomer alcohol 8+2; 80 mg/kg; oral; Female; Harlan Sprague Dawley
Rat [12] = test: concentration in plasma after dosing; details: 10 min; dosed: Di-n-butyl phthalate; 20 mg/kg; iv; Male; Sprague-Dawley
Rat [13] = test: concentration in plasma after dosing; details: 5 min; dosed: Di-n-butyl phthalate; 20 mg/kg; iv; Male; Sprague-Dawley
Rat [14] = test: concentration in plasma after dosing; details: dosed: Perfluorodecanoic acid, 2 mg/kg, iv, Male, F344
Rat [15] = test: concentration in plasma after dosing; details: dosed: Perfluorodecanoic acid, 2 mg/kg, iv, Male, F344; remark: listed apart in the source
Rat [16] = test: concentration in plasma after dosing; details: 1.5 h; dosed: Primidone; 80 mg/kg; oral; Female; F344
Rat [17] = test: concentration in plasma after dosing; details: 1.5 h; dosed: Primidone; 80 mg/kg; oral; Male; F344
Rat [18] = test: concentration in plasma after dosing; details: 3 h; dosed: Primidone; 80 mg/kg; oral; Female; F344
Rat [19] = test: concentration in liver after dosing; details: 20 min; dosed: Thiodiglycolic Acid; 20 mg/kg; iv; Female; Harlan Sprague Dawley
Rat [20] = test: concentration in heart after dosing; details: 10 min; dosed: Thiodiglycolic Acid; 20 mg/kg; iv; Male; F344
Rat [21] = test: concentration in thymus after dosing; details: 8 h; dosed: Thiodiglycolic Acid; 20 mg/kg; iv; Female; Harlan Sprague Dawley
Rat [22] = test: concentration in plasma after dosing; details: dosed: dichloroacetic acid, 40 mg/kg, oral, Female, Harlan Sprague Dawley
dog = details: dosed: tetrachloroethylene, 72 ppm, inhalation, duration: 4 hr, male, beagle
Summary of the method: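 Concentration-versus-time or amount-versus-time points were compiled from published in vivo toxicokinetic studies and from two structured collections. The studies were found by PubMed searching, classifier screening and manual review. Points were mostly digitised from plot screenshots with WebPlotDigitizer, otherwise copied from tables, and kept in the reported units. Dose, route, subject details and medium were curated by hand from each paper, and sampling and analytical methods follow each source and were often unreported.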

concentration in plasma (Rat [1]): 0.382 µg/mL
concentration in plasma (Rat [2]; 0.25 h): 0.889 µg/mL
concentration in plasma (Rat [2]; 4 h): 0.16 µg/mL
concentration in plasma (Rat [3]): 1.21 µg/mL
concentration in plasma (Rat [4]; 0.5 h): 1.23 µg/mL
concentration in plasma (Rat [4]; 5 h): 0.529 µg/mL
SMILES: Cc1cccc(Nc2cc(Cl)nc(SCC(=O)O)n2)c1C

SMILES: ClCCOCOCCCl [Bis 2-Chloroethoxy Methane]
concentration in heart (Rat [5]): 1380 ng/g
concentration in plasma (Rat [6]): 1290 ng/mL

concentration in brain (Rat [7]): 7770 ng/g
concentration in liver (Rat [8]): 15900 ng/g
concentration in liver (Rat [9]): 2220 ng/g
concentration in plasma (Rat [10]): 24300 ng/mL
concentration in kidney (Rat [11]): 834 ng/g
SMILES: OCCC(F)(F)C(F)(F)C(F)(F)C(F)(F)C(F)(F)C(F)(F)C(F)(F)C(F)(F)F [Fluorotelomer alcohol 8+2]

SMILES: CCCCOC(=O)c1ccccc1C(=O)O [Mono-n-butyl phthalate]
concentration in plasma (Rat [12]): 31.2 µg/mL
concentration in plasma (Rat [13]): 22.8 µg/mL

SMILES: O=C(O)C(F)(F)C(F)(F)C(F)(F)C(F)(F)C(F)(F)C(F)(F)C(F)(F)C(F)(F)C(F)(F)F [Perfluorodecanoic acid]
concentration in plasma (Rat [14]; 24 h): 5510 ng/mL
concentration in plasma (Rat [14]; 1848 h): 410 ng/mL
concentration in plasma (Rat [15]; 1 h): 6010 ng/mL
concentration in plasma (Rat [15]; 528 h): 3220 ng/mL
concentration in plasma (Rat [15]; 3360 h): 204 ng/mL

SMILES: CCC1(c2ccccc2)C(=O)NC(=O)NC1=O [Phenobarbital]
concentration in plasma (Rat [16]): 0.8 µg/mL
concentration in plasma (Rat [17]): 3.1 µg/mL
concentration in plasma (Rat [18]): 1 µg/mL

SMILES: O=C(O)CSCC(=O)O [Thiodiglycolic Acid]
concentration in liver (Rat [19]): 91400 ng/g
concentration in heart (Rat [20]): 8260 ng/g
concentration in thymus (Rat [21]): 395 ng/g

SMILES: O=C(O)C(Cl)Cl [dichloroacetic acid]
concentration in plasma (Rat [22]; 20 min): 8.11 µg/mL
concentration in plasma (Rat [22]; 2 h): 2.69 µg/mL

SMILES: O=C(O)C(Cl)(Cl)Cl [trichloroacetic acid]
amount in urine after dosing (dog; 22 h): 4.04 mg
amount in urine after dosing (dog; 46 h): 1.08 mg
amount in urine after dosing (dog; 70 h): 1.11 mg
